# Screens: PubChem, The Scripps Research Institute Molecular Screening Center
# STAT3 act-1 – STAT3 signaling activation; U3A cells, IL-6 STAT3-luciferase reporter, luminescence; 100% = signal with IL-6 EC80 alone; activation (% of control), % at 5.6 µM; hit rate 0.91% among 190,000;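 active = activation above the screen-wide mean of compound activation plus 3 SD, cut at about 130% in these data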;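 note: 0% = background luminescence of wells with medium and substrate only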
#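 system = STAT3-luciferase reporter U3A cells | reagent = IL-6 stimulus at 33 ng/mL final | timing = 1 h compound pre-exposure, 6 h IL-6 stimulation, 37 °C | measured by = luminescence | evaluation = % activation versus median of IL-6-stimulated wells | control set = IL-6-only wells as 100% reference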
# STAT1 inh – inhibitors of IFN-gamma induced STAT1 signaling | hit rate 0.35% among 200,000 | inhibition, % at 5.5 µM | NIH 3T3 STAT1-luciferase reporter, luminescence;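 active = inhibition above a set limit, the mean inhibition across all tested compounds plus 3 SD, cut at about 34% in these data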;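 note: 0% = IFN-gamma with DMSO and 100% = IFN-gamma with 300 µM nifuroxazide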
# STAT3 inh – STAT3 signaling inhibition; U3A cells, IL-6 STAT3-luciferase reporter, luminescence; host cell line lacks STAT1; inhibition, % at 5.5 µM; hit rate 0.89% among 190,000; AID 862;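 active = inhibition above the mean inhibition across all screened compounds plus 3 SD, cut at about 44% in these data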;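 note: 0% = DMSO only wells and 100% = 100 µM nifuroxazide control wells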
# HSP90 refold inh – HSP90 refolding inhibition in rabbit reticulocyte lysate. hit rate 0.91% among 290,000. inhibition, % at 5.6 µM. luciferase refolding luminescence, 3 h;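 active = inhibition above the screen-wide mean plus 3 SD, computed separately per campaign, cut at about 16% in these data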;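 note: 0% = DMSO wells and 100% = 60 µM geldanamycin wells; inhibitors lower the luminescence because luciferase stays unfolded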
# STAT3 act-2 – STAT3 activation, confirmation assay | AID 1267 | potentiation (% of control), % at 5.7 µM | hit rate 64% among 1,200 | U3A STAT3-luciferase reporter, IL-6 potentiation, luminescence; U3A cells lack STAT1; 100 means same as IL-6 alone | shares compounds with STAT3 act-1;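 active = percent activation of the STAT3 luciferase reporter above a set limit taken from the earlier primary screen, cut at about 130% in these data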;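 note: 0% = background signal of medium plus substrate and 100% = median of IL-6 with DMSO wells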
# NFkB act STAT3ct – counter-screen for STAT3 activators: NF-kappaB activation; shares compounds with STAT3 act-1; hit rate 11% among 1,200; activation (% of control), % at 5.7 µM; human cells, NF-kappaB reporter activation; in the data active = activation above about 120%;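 note: reporter induced by TNF-alpha stimulation; 100% = median of stimulated DMSO wells and 0% = no signal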
# STAT1 act STAT3c – activates STAT1, counter-screen to STAT3 activators. shares compounds with STAT3 act-1. NIH 3T3 STAT1-luciferase reporter, IFN-gamma, luminescence. activation (% of control), % at 5.7 µM. hit rate 13% among 1,200. AID 1318;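 active = activation above the solvent-only control well mean plus 3 SD, set per screening run, cut at about 120% in these data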;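 note: 100% = IFN-gamma with DMSO median signal so 100% means no change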
# Starred values were filed as active, the others as inactive; nt = no result shown. Most compounds without a hit are left out; they make up all but 2% or so of the library.
SMILES,STAT3 act-1,STAT1 inh,STAT3 inh,HSP90 refold inh,STAT3 act-2,NFkB act STAT3ct,STAT1 act STAT3c
C=CCn1c(-c2ccc(S(=O)(=O)N3CCOCC3)cc2)csc1=Nc1ccccc1,85,28,21,0,nt,nt,nt
COc1ccc(C(=O)CSc2ccc(-c3ccccc3)nn2)cc1,96,0,0,4,nt,nt,nt
COC(=O)c1sccc1NC(=O)c1cc(C)on1,151*,-3,-56,-2,135*,104,103
COc1cc(C(=O)N/N=C(\C)Cc2ccccc2)cc(OC)c1OC,143*,-5,-56,1,95,110,97
O=C(Nc1c(C(=O)O)[nH]c2ccccc12)NC1CCCCC1,164*,2,-76,-1,159*,106,106
O=c1c2ccccc2oc2nc(-c3ccco3)n(-c3ccccc3)c(=O)c12,136*,-11,-45,-1,135*,109,109
CCN(CC(=O)N1CCOCC1)S(=O)(=O)c1cc(Cl)ccc1Cl,nt,nt,nt,2,nt,nt,nt
O=C(O)C1CC=CCC1C(=O)Nc1ccc(S(=O)(=O)N2CCCc3ccccc32)cc1 (configuration not stated),162*,-4,-70,-2,146*,106,107
Cn1ccnc1Sc1ccc(/C=N/NC(=O)c2ccccc2O)cc1[N+](=O)[O-],149*,2,-63,0,177*,116,124*
COCCn1c(C)cc(C(=O)CSc2ccc(NC(C)=O)cc2)c1C,98,-29,12,3,nt,nt,nt
Nc1nonc1-n1nnc(C(=O)N/N=C/c2ccoc2)c1CSc1ccc(Cl)cc1,nt,nt,nt,3,nt,nt,nt
COc1ccc(/C=N/NC(=O)c2cc(C)n(-c3ccccc3)c2C)cc1OC,104,-5,-3,13,nt,nt,nt
CC(C)C1NC(=S)N(Cc2ccccc2)C1=O (configuration not stated),142*,-3,-46,2,98,105,99
COc1cc(SC#N)ccc1N=Cc1c(C)[nH]n(-c2ccc(C)c(C)c2)c1=O,100,5,1,14,nt,nt,nt
COc1cc(NC(=O)c2noc3c2CCC3)c(OC)cc1Cl,146*,8,-50,-1,157*,101,102
C/C(=N\Nc1nncc2ccccc12)c1ccc(C(C)(C)C)cc1,nt,nt,nt,0,nt,nt,nt
CC(=O)N1CCN(C(=O)COc2ccccc2C(=O)Nc2ccccc2)CC1,96,-1,10,-1,nt,nt,nt
O=C(CSc1nc2ccccc2c(=O)n1Cc1ccccc1)Nc1ccc(Br)cc1C(=O)O,nt,nt,nt,-2,nt,nt,nt
NS(=O)(=O)c1ccc(NC(=O)COC(=O)c2ccc3c(c2)OCCO3)cc1,104,1,-3,1,nt,nt,nt
COc1ccccc1/C=N/N(C(C)=O)c1nc(-c2ccc(F)cc2)cs1,194*,-21,-110,1,185*,126*,150*
CCCc1nnc(SCC(=O)Nc2nc(C)cs2)n1CCOC,nt,nt,nt,-3,nt,nt,nt
Cc1nc2cc(-c3cccc(F)c3)nn2c(N2CCN(C(=O)c3ccco3)CC2)c1C,137*,3,-49,4,120,114,91
CC1CC(C)CN(C(=O)CSCC(=O)Nc2nc(-c3cccs3)cs2)C1 (configuration not stated),136*,11,-44,-1,126,102,98
COc1ccc(C)cc1NC(=O)c1cnc2scc(C)n2c1=O,91,-5,11,-1,nt,nt,nt
COc1cccc(C(=O)NC(=S)Nc2ccccc2N2CCCC2)c1,147*,-1,-47,0,141*,106,93
SMILES,STAT3 act-1,STAT1 inh,STAT3 inh,HSP90 refold inh,STAT3 act-2,NFkB act STAT3ct,STAT1 act STAT3c
Cc1occc1C(=O)N1CCC2(CCCN(Cc3ccc(F)c(F)c3)C2)C1 (configuration not stated),nt,nt,nt,2,nt,nt,nt
Cc1cc(C(=O)COC(=O)CN(C)S(=O)(=O)c2ccc(Cl)cc2)c(C)n1CC1CCCO1 (configuration not stated),94,6,11,-1,nt,nt,nt
COc1ccccc1Nc1nn2c(=O)c3ccc(C(=O)N4CCCCC4)cc3nc2s1,nt,nt,nt,-1,nt,nt,nt
c1ccc2c(c1)ncc1cccn12,143*,-3,-46,0,138*,98,90
COc1ccc(C2c3[nH]c4ccccc4c3CCN2Cc2cccn2-c2ncccn2)cc1C (configuration not stated),136*,-1,-38,5,136*,104,94
Nc1n[nH]c2cccc(Cl)c12,nt,nt,nt,1,nt,nt,nt
COc1ccc(-n2nnnc2SCc2nc3ccccc3s2)cc1,146*,-22,-49,10,138*,125*,142*
Cc1nnc(NC(=O)C2CCCN2C(=O)Nc2ccccc2)s1 (configuration not stated),nt,nt,nt,-4,nt,nt,nt
COc1ccc(Oc2nc(-c3cccnc3)nc3ccccc23)cc1,nt,nt,nt,-1,nt,nt,nt
O=C(Cc1c[nH]c2ccccc12)Nc1nnc(C2CC2)s1,137*,13,-35,-2,168*,102,84
Cc1cccc(NC(=S)NC(=O)c2cccs2)n1,141*,-22,-36,-6,138*,117,119
Cc1cc2oc(=O)cc(CNc3ccccc3F)c2cc1O,nt,nt,nt,1,nt,nt,nt
CC1CC(C)CN(C(=O)COC(=O)Cc2ccc(Br)cc2)C1 (configuration not stated),nt,nt,nt,7,nt,nt,nt
COC(=O)CC1C(=O)NCCN1Cc1cn(-c2ccc(C)cc2)nc1-c1cccc(C)c1 (configuration not stated),98,-3,7,-2,nt,nt,nt
Cc1ccnc(NC(=O)CCC(=O)N(CC(=O)NCc2ccccc2)c2ccc3c(c2)OCO3)c1,149*,3,-58,-3,144*,114,98
COc1cccc(-c2nnc3n2N=C(C(C)(C)C)CS3)c1,204*,12,-119,-2,184*,34,111
O=C1c2cccnc2C(=O)N1Cc1ccc(F)cc1S(=O)(=O)NCc1ccco1,nt,nt,nt,-4,nt,nt,nt
CC(=O)c1ccc(OCC(=O)N2CCCC(Nc3ccc(C)c(C)c3)C2)cc1 (configuration not stated),nt,nt,nt,0,nt,nt,nt
Cc1ccc(Cl)cc1NC(=O)N[C@@H](CC(C)C)C(=O)O,nt,nt,nt,1,nt,nt,nt
CCOC(=O)c1[nH]c2ccccc2c1NC(=S)Nc1ccccc1C,152*,10,-60,7,155*,104,89
COCCCNC(=O)c1cc2c(-c3ccc(Cl)cc3)nn(C)c2s1,151*,0,-50,0,143*,105,96
CCN(CC(=O)Nc1c(F)cccc1F)C(=O)CNC(=O)c1cccc(C)c1,nt,nt,nt,13,nt,nt,nt
COc1ccc(C(C)=O)c2c(O)cccc12,150*,1,-54,-2,148*,113,120
